# Measured values as given in ChEMBL document CHEMBL5325455, “Daphnanes diterpenes from the latex of Hura crepitans L. and their PKCζ-dependent anti-proliferative activity on colorectal cancer cells” (Bioorg Med Chem, 2023).
# Calls of active or inactive are those of the source. The rule behind the calls is not given here.
# Columns and labels:
# [1] = system: Caco-2; assay: Induction of apoptosis in human Caco-2 cells assessed as increase in active caspase 3 level; assay type: functional, cell-based
# [2] = system: Caco-2; assay: Effect on phosphorylated MEK at Ser217/221 level in human Caco-2 cells at 1 ug/ml measured after 48 hrs by Western blot analysis; assay type: functional, cell-based; details: dose 1.0 µg/ml
# Summary of the method: (§1)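 Caco-2 cells (0.25 × 10^6/well) were treated at 1 µg/mL for 48 h, with or without 30 min pretreatment with 2.5 µM CRT0066854. Lysates (30 µg protein) were blotted for pSer217/221-MEK and total MEK, with actin as loading control. Detection was by ECL; n=2, t-test versus DMSO.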
# [3] = biological target: RAC-alpha serine/threonine-protein kinase (Homo sapiens) (UniProt P31749); assay: Inhibition of AKT in human Caco-2 cells assessed as reduction in phosphorylation at serine 473 residue at 1 ug/ml incubated for 48 hrs by Western blot analysis; assay type: cell-based; details: dose 1.0 µg/ml
# Sequence of RAC-alpha serine/threonine-protein kinase (Homo sapiens) (P31749 whole entry): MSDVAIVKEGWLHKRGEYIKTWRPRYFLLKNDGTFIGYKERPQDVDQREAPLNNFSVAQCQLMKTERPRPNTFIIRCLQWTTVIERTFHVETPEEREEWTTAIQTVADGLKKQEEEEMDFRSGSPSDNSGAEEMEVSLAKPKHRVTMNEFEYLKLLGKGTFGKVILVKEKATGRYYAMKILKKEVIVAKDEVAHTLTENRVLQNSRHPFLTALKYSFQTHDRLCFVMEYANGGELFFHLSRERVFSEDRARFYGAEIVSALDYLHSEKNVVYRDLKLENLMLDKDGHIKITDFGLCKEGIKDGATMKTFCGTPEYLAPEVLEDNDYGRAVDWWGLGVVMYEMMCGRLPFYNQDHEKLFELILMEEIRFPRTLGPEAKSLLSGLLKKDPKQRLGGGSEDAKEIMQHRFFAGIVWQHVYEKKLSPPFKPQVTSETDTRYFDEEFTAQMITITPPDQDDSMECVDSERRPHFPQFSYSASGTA
# Summary of the method: (§2)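 Caco-2 cells (0.25 × 10^6/well) were treated at 1 µg/mL for 48 h and lysed in pH 7.4 Tris/NaCl/Triton/EDTA buffer with protease and phosphatase inhibitors. 30 µg protein was run per lane on 4–15% gels and blotted for pSer9-GSK3β, total GSK3β, pSer473-Akt, total Akt and β-catenin, with actin as loading control. Detection was by ECL; n=2, t-test versus DMSO.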
# [4] = biological target: Glycogen synthase kinase-3 beta (Homo sapiens) (UniProt P49841); assay: Inhibition of GSK3beta in human Caco-2 cells assessed as increase in phosphorylation at serine 9 residue at 1 ug/ml incubated for 48 hrs by Western blot analysis; assay type: cell-based; details: dose 1.0 µg/ml; summary of the method: as §2
# Sequence of Glycogen synthase kinase-3 beta (Homo sapiens) (P49841 whole entry, looked up): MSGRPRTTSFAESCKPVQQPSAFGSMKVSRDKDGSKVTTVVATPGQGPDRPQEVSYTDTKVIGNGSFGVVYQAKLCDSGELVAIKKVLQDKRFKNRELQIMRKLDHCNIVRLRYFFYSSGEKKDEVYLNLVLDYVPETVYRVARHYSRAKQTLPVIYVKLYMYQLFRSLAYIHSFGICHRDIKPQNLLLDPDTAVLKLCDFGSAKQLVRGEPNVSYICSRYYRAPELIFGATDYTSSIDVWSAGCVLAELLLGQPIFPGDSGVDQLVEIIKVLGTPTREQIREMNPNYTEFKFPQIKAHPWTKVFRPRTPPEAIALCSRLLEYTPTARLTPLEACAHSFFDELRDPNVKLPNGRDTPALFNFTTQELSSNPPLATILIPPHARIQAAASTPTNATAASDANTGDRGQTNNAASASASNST
# [5] = system: Colorectal epithelial cell; assay: (§3) Cytostatic activity against human Colorectal epithelial cells isolated from patient with well-differentiated colonic adenocarcinoma and undergone nine courses of chemotherapy cultured as organoids at 1 ug/ml incubated for 48 hrs by CellTiter-Glo luminescence assay; assay type: functional, cell-based; details: dose 1.0 µg/ml
# Summary of the method: (§4)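 Primary colonic epithelial cells (3 control and 2 CRC patients) were expanded as organoids or spheroids in Matrigel with EGF/noggin/Wnt3a/R-spondin medium. Single cells were seeded at 2500/well and allowed 48 h to form colonoids, then exposed for 48 h at 0.01, 0.1 or 1 µg/mL, with 5FdU at 1 µg/mL as positive control. Viability was read by CellTiter-Glo luminescence versus DMSO or medium control.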
# [6] = system: Colorectal epithelial cell; assay: Cytostatic activity against human Colorectal epithelial cells isolated from left colon of patient with sigmoido-vaginal fistula for diverticulitis cultured as organoids at 1 ug/ml incubated for 48 hrs by CellTiter-Glo luminescence assay; assay type: functional, cell-based; details: dose 1.0 µg/ml; summary of the method: as §4
# [7] = as §3, with “organoids assessed as inhibition of cell growth” for “organoids”, “0.1” for “1”, “assay relative to control” for “assay”; assay type: functional; summary of the method: as §4
# [8] = system: Caco-2; assay: Cytotoxicity against human Caco-2 cells assessed as cell death; assay type: functional, cell-based
# [9] = biological target: Glycogen synthase kinase-3 beta (Homo sapiens) (UniProt P49841); assay: Inhibition of GSK3beta in human Caco-2 cells assessed as increase in phosphorylation at serine 9 residue at 1 ug/ml preincubated for 30 mins with CRT0066854 hydrochloride followed by compound addition and measured after 48 hrs by Western blot analysis; assay type: cell-based; details: dose 1.0 µg/ml
# Summary of the method: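 Caco-2 cells were pretreated with 2.5 µM CRT0066854 hydrochloride for 30 min, then treated at 1 µg/mL for 48 h. Lysates (30 µg protein) were immunoblotted for pSer9-GSK3β and total GSK3β, with actin loading control and ECL detection; n=2.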
# [10] = system: Caco-2; assay: Upregulation of AKT protein expression in human Caco-2 cells at 1 ug/ml incubated for 48 hrs by Western blot analysis; assay type: functional, cell-based; details: dose 1.0 µg/ml; summary of the method: as §2
# [11] = system: Caco-2; assay: Downregulation of PKCalpha expression in human Caco-2 cells at 1 ug/ml incubated for 48 hrs by immunostaining based confocal microscopic analysis; assay type: functional, cell-based; details: dose 1.0 µg/ml
# Summary of the method: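 Caco-2 cells were seeded at 40 000/well and treated for 48 h as in the viability assay. They were fixed in 3.7% PFA for 20 min and permeabilised in HBSS/0.5% Triton X100/1% BSA. Anti-PKCζ (1/50) or anti-PKCα (1/200) was applied overnight at 4°C, then Alexa 488 secondary for 45 min. Phalloidin and Hoechst counterstained the cells before confocal imaging; PKCα signal was quantified by immunofluorescence.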
# [12] = system: Caco-2; assay: Induction of morphological changes in human Caco-2 cells assessed as cellular aggregates formation at 0.125 ug/ml incubated for 48 hrs by Hoechst 3342 and phalloidin staining based confocal microscopic analysis; assay type: functional, cell-based; details: dose 0.125 µg/ml
# Summary of the method: (§5)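 Caco-2 cells (40 000/well) were exposed for 48 h, then fixed in 3.7% PFA and permeabilised with Triton X100/BSA. Actin was stained with phalloidin and nuclei with Hoechst 3342, and cells were viewed by confocal microscopy.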
# [13] = system: Caco-2; assay: Induction of morphological changes in human Caco-2 cells assessed as reorganization of epithelial tissue architecture at 1 ug/ml incubated for 48 hrs by Hoechst 3342 and phalloidin staining based confocal microscopic analysis; assay type: functional, cell-based; details: dose 1.0 µg/ml; summary of the method: as §5
# [14] = system: Colorectal epithelial cell; assay: Cytostatic activity against human Colorectal epithelial cells isolated from patient with well-differentiated colonic adenocarcinoma cultured as organoids at 1 ug/ml incubated for 48 hrs by CellTiter-Glo luminescence assay; assay type: functional, cell-based; details: dose 1.0 µg/ml; summary of the method: as §4
# [15] = system: Caco-2; assay: Cytostatic activity against human Caco-2 cells assessed as inhibition of cell growth at 1 ug/ml preincubated for 15 mins with PKCalpha inhibitor, Go6976 followed by compound addition and measured after 48 hrs by MTS assay; assay type: functional, cell-based; details: dose 1.0 µg/ml
# Summary of the method: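 Caco-2 cells (40 000/well) were pretreated with 0.2 µM Gö6976 for 15 min, then given compound at 1 µg/mL for 48 h. MTS absorbance was read at 490 nm and activity calculated relative to DMSO controls; triplicates, 1–3 independent experiments, two-way ANOVA.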
# [16] = system: Caco-2; assay: Upregulation of phosphorylated MEK at Ser217/221 level in human Caco-2 cells at 1 ug/ml preincubated for 30 mins with CRT0066854 hydrochloride followed by compound addition and measured after 48 hrs by Western blot analysis; assay type: functional, cell-based; details: dose 1.0 µg/ml; summary of the method: as §1
# [17] = system: Caco-2; assay: Induction of morphological changes in human Caco-2 cells assessed as cellular aggregation at 1 ug/ml preincubated for 15 mins with PKCalpha inhibitor, Go6976 followed by compound addition and measured after 48 hrs by immunostaining based confocal microscopic analysis; assay type: functional, cell-based; details: dose 1.0 µg/ml
# Summary of the method: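 Caco-2 cells were given 0.2 µM Gö6976 for 15 min before compound at 1 µg/mL for 48 h. PKCα was immunostained, nuclei and cytoskeleton were labelled, and cells were imaged by confocal microscopy (20X objective) in duplicate from one experiment.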
# [18] = Cytostatic activity against human Colorectal epithelial cells isolated from patient with well-differentiated colonic adenocarcinoma cultured as organoids assessed as inhibition of cell growth at 0.1 ug/ml incubated for 48 hrs by CellTiter-Glo luminescence assay relative to control; assay type: functional; summary of the method: as §4
# [19] = system: Caco-2; assay: Induction of morphological changes in human Caco-2 cells assessed as densification of cytoskeleton at 1 ug/ml incubated for 48 hrs by Hoechst 3342 and phalloidin staining based confocal microscopic analysis; assay type: functional, cell-based; details: dose 1.0 µg/ml; summary of the method: as §5
# [20] = system: Caco-2; assay: Effect on beta-catenin protein expression in human Caco-2 cells at 1 ug/ml incubated for 48 hrs by Western blot analysis; assay type: functional, cell-based; details: dose 1.0 µg/ml; summary of the method: as §2
# [21] = system: Colorectal epithelial cell; assay: Cytostatic activity against human Colorectal epithelial cells isolated from left colon of patient with recurrent diverticulitis cultured as organoids at 1 ug/ml incubated for 48 hrs by CellTiter-Glo luminescence assay; assay type: functional, cell-based; details: dose 1.0 µg/ml; summary of the method: as §4
SMILES,Activity [1],Activity [2],inhibition [3],inhibition [4],Activity [5],Activity [6],inhibition at 0.1 µg/mL [7] [%],Activity [8],inhibition [9],Activity [10],Activity [11],Activity [12],Activity [13],Activity [14],Activity [15],Activity [16],Activity [17],inhibition at 0.1 µg/mL [18] [%],Activity [19],Activity [20],further results
C=C(C)[C@]12C[C@@H](C)[C@@]34O[C@](/C=C/[C@@H]5O[C@H]5CCCCCCCCC)(O[C@@H]1[C@@H]3[C@@H]1O[C@]1(CO)[C@@H](O)[C@]1(O)C(=O)C(C)=C[C@H]14)O2,inactive,inactive,Active,Active,Active,Active,40,inactive,inactive,Active,Active,Active,Active,Active,Active,Active,Active,40,Active,inactive,Activity [21]: Active
C=C(C)[C@]12C[C@@H](C)[C@@]34O[C@](/C=C/C=C/CCCCCCCCC)(O[C@@H]1[C@@H]3[C@@H]1O[C@]1(CO)[C@@H](O)[C@]1(O)C(=O)C(C)=C[C@H]14)O2,inactive,inactive,Active,Active,Active,Active,40,inactive,inactive,Active,Active,Active,Active,Active,Active,Active,Active,40,Active,inactive,Activity [21]: Active
